# From PubChem BioAssay
# Sampled rows, rich in hits. Any-hit rate of the full collection: about 2.3%.
# F508del corr – F508del CFTR correction, initial screen, CFBE line, single point | CFBE cells, YFP halide quenching; stimulated with forskolin plus potentiator P3; % fluorescence drop versus neutral controls | activity (quench increase), % at 7.58 µM | 0.36% of 350,000 active;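 active means mean added fluorescence quench of at least 8% versus neutral control, with both replicates also reaching 8%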;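 further: cells transiently co-express mutant CFTR-F508del with the halide-sensitive YFP; corrector assay measuring rescue of mutant channel to the surface after 24 h compound exposure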
# PAX8 inh HTS – inhibitors of PAX8-driven TPO luciferase reporter, primary screen, RMG-I cells, single concentration; SteadyGlo, 24 h; inhibition, % at 12.6 µM; 1.2% of 360,000 active;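 active means mean replicate inhibition at least 60% with every replicate also reaching 60%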;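 further: luciferase light reporting Pax8 driven TPO promoter activity; plate controls were median of neutral control wells for no effect and mitoxantrone controls for full effect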
# EWS-Fli inh – EWS/Fli-driven NR0B1 reporter inhibitors, primary screen, A673 cells, NR0B1 luciferase, luminescence, MLPCN library. inhibition, % at 12.6 µM. viability-normalised. 0.67% of 350,000 active. AID 651661, 2012;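 active means mean inhibition of at least 50% after viability correction, with every replicate also passing that limit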;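 further: firefly luciferase signal divided by Alamar Blue viability fluorescence both relative to DMSO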
# FN deposit inh – inhibitors of fibronectin matrix deposition, primary screen, AH1F cells, Alexa488-fibronectin fluorescence, plate reader. 0.086% of 350,000 active. AID 743247, 2014. AH1F fibroblasts, overnight. inhibition, % at 12.6 µM;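 active means mean inhibition across replicates of 30% or more, regardless of how many single replicates reach that level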;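 further: positive control wells lacked labelled fibronectin entirely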
#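 test system = AH1F fibroblasts assembling fluorescent fibronectin matrix | quantity = 10000 AH1F cells per well | buffer or medium = DMEM plus 2% serum, read in PBS | doses = single dose, pinned | incubation = 1 h cell attachment, overnight exposure to compound and label | detection = fluorescence at 485 nm excitation, 525 nm emission | read-out basis = inhibition from reduced deposited-fibronectin fluorescence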
# HIV Env fusion – inhibitors of HIV-1 Env-driven cell-cell fusion, primary screen, HeLa-JRFL effector, CEM21 target cells, luciferase; inhibition, % at 12.3 µM; 1.1% of 360,000 active;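 active means mean replicate inhibition score of at least 50 and every replicate individually at or above 50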;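 further: 0% = plate neutral controls and 100% = maraviroc near 300 nM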
# PGC1a acetyl inh – inhibitors of PGC1a acetylation signal, primary screen, cell-based, U2OS, AlphaScreen, inhibitor mode; AlphaScreen anti-acetyl-lysine; with virally co-expressed GCN5 acetyltransferase; inhibition, % at 15.6 µM; 0.17% of 350,000 active;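 active means every replicate shows inhibition of at least 40%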;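 further: 0% = neutral control wells and 100% = positive control wells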
# * hit, by the source's call; x = no result shown; [ ] = remark or other dose.
SMILES,F508del corr,PAX8 inh HTS,EWS-Fli inh,FN deposit inh,HIV Env fusion,PGC1a acetyl inh
C[C@H](CO)N1C[C@H](C)[C@@H](CN(C)Cc2ccc(Cl)c(Cl)c2)Oc2ccc(NS(=O)(=O)c3ccc(F)cc3)cc2CC1=O,7,21,3,x,8[16.7 µM],3
Cc1ccc(S(=O)(=O)NCC(=O)OCC(=O)NCc2ccc3c(c2)OCO3)cc1,-2,7,6,3,68*,13
CN1C(=O)c2cc(NC(=O)c3ccc(C#N)cc3)ccc2OC[C@H]2O[C@@H](CC(=O)NCc3ccc4c(c3)OCO4)CC[C@@H]21,x,5,0,7,11[16.7 µM],x
CCOc1ccc(C(=O)C(CN2CCOCC2)c2ccccc2)cc1 (stereo unspecified),x,97*,x,20,-73,32
C[C@H](CO)N1C[C@H](C)[C@@H](CN(C)CC2CC2)Oc2ccc(NC(=O)Cc3ccccc3)cc2C1=O,1,-23,x,x,x,-10
C[C@H]1CN([C@@H](C)CO)C(=O)Cc2cc(NS(=O)(=O)c3ccccc3)ccc2O[C@@H]1CN(C)C,-2,-9,0,x,x,0
CO[C@@H]1CN(C)C(=O)c2cc(NC(=O)NC3CCCC3)ccc2OC[C@H](C)N(CC2CC2)C[C@H]1C,x,x,x,-2,x,x
C[C@@H]1CN([C@@H](C)CO)S(=O)(=O)c2ccc(-c3ccccc3)cc2O[C@@H]1CN(C)Cc1ccncc1,2,x,-4,-15,12[16.7 µM],-7
O=C1N[C@@H](Cc2ccccc2)COCc2cn(nn2)CC[C@@H]1Cc1ccc(Cl)cc1,x,x,x,0,x,x
COc1ccc(-c2ccc3c(c2)[C@@H]2[C@@H](CCN2C(=O)Cc2ccccn2)[C@@H](CO)N3C)cc1,2,-12,-26,5,x,7
COC(=O)/C(=C\c1ccc(O)cc1)c1nc2ccccc2[nH]1,2,-37,-26,8,-8,x
CCOC(=O)C1=C(C)N=c2s/c(=C/c3ccc(OCC(=O)O)cc3)c(=O)n2C1c1cc(OC)c(OC)c(OC)c1 (stereo unspecified),-1,-4,9,0,5,3
C[C@@H]1CCCCO[C@H](CN(C)C(=O)C2CCCCC2)[C@H](C)CN([C@H](C)CO)C(=O)c2cc(NS(=O)(=O)c3ccc(Cl)cc3)ccc2O1,-1,67*,17,-3,-28[16.7 µM],-3
COc1ccccc1CN1C(=O)CN(C2CCCCCC2)C(=O)C1c1ccc(F)cc1 (stereo unspecified),x,x,x,5,82*,-30
O=C(Cn1ncc(Cl)c(Cl)c1=O)c1ccc(Cl)cc1,x,33,x,x,-160,85*
COc1ccc(N2CCN(C(=O)CSc3nnc(-c4cc5ccccc5cc4O)n3C)CC2)cc1,x,26,x,16,77*,14
CN(CC(=O)Nc1cccc(S(=O)(=O)N2CCCC2)c1)CC(=O)Nc1ccc(F)c(F)c1F,19*,10,1,1,2,2
CCc1ccc(OCCNC(=O)c2ccccc2SCc2ccc(F)cc2)cc1,x,x,x,19,58*,-4
O=C(Nc1ccccc1F)N1C[C@@H]2[C@H](c3ccccc31)[C@@H](CO)N2C(=O)c1ccccc1F,1,-60,-26,x,x,-7
O=C(C[C@H]1C[C@@H]2c3cc(NC(=O)Nc4ccc(F)cc4)ccc3O[C@@H]2[C@@H](CO)O1)NC1CCCCC1,0,8,10,-12,21[16.7 µM],2
Cc1cc(C(=O)Nc2cccc3c2O[C@@H](CN(C)C(=O)Nc2ccccc2)[C@@H](C)CN([C@H](C)CO)C3=O)n(C)n1,-2,-1,3,x,x,-3
